Experimental findings from ChEMBL document CHEMBL4842356, “Discovery, optimization, and target identification of novel coumarin derivatives as HIV-1 reverse transcriptase-associated ribonuclease H inhibitors” (Eur J Med Chem, 2021) are described below.

As a reminder, the EC50 is the concentration at which the effect is half-maximal. A word on the CC50: it is the concentration giving 50% cytotoxicity. In general, IC50 refers to the concentration at which inhibition is half-maximal. For orientation: inhibition means how much of the control response was suppressed.

Experiment [1] relates to Human immunodeficiency virus 1. Description: Antiviral activity against wild type HIV1 3B infected in human MT4 cells assessed as protection against virus-induced cytopathic effect incubated for 5 days by MTT assay. It counts as functional, organism-based. The settings on record: Human immunodeficiency virus 1, 3B, MT4, 120 h. In outline: (§1)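 MT-4 cells (exponentially growing, resuspended at 6 × 10⁵ cells/mL) were seeded onto serial five-fold compound dilutions and infected with 100–300 CCID₅₀ virus stock, or given medium only (mock). Viability was read by MTT at 540 and 690 nm five days after infection, using the median OD of three wells. EC₅₀ is 50% protection from viral cytopathicity. CC₅₀ is 50% loss of viability in mock-infected cells.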
(In general: Damage to the host cells serves as the signal in cytopathic effect assays.)

Experiment [2] has as its system Human immunodeficiency virus 1. The experiment is described as follows: Antiviral activity against HIV1 RES056 infected in human MT4 cells assessed as protection against virus-induced cytopathic effect incubated for 5 days by MTT assay. Format: functional, organism-based. The settings on record: Human immunodeficiency virus 1, RES056, MT4, 120 h. The procedure, abridged:
as §1

In experiment [3] the test system is MT4. The experiment is described as follows: Cytotoxicity against mock-infected human MT4 cells assessed as reduction in cell viability measured after 5 days by MTT assay. Format: functional. The settings on record: MT4, 120 h, time 5 day. In outline: as §1
In general terms: Formazan colour is commonly taken as a measure of viable cells.

Experiment [4] has as its system Human immunodeficiency virus 2. Description: Antiviral activity against HIV2 ROD infected in human MT4 cells assessed as protection against virus-induced cytopathic effect incubated for 5 days by MTT assay. The settings on record: Human immunodeficiency virus 2, ISOLATE ROD, MT4, 120 h.
Experiment [5] deals with Human immunodeficiency virus type 1 reverse transcriptase (Human immunodeficiency virus 1, UniProt Q72547). Description: Inhibition of wild type HIV1 Reverse transcriptase RNase H expressed in Escherichia coli using 5'-UUUUUUUUUAGGAUACAUAUGGUUAAAGU-3' oligonucleotide as substrate and DNA21P as primer in presence of [gamma32P]-ATP by PAGE analysis. The procedure, abridged: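 Wild-type HIV-1 BH10 RT was expressed in E. coli and purified. RNase H activity was measured on a 31-nt RNA, 5′-³²P-labelled, annealed to a 21-nt DNA (31T/21P). Cleaved substrate was quantified without inhibitor (5% DMSO) and with compound over 0.2–100 µM. IC₅₀ values were taken from dose-response curves.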

For experiment [6], the system named is Human immunodeficiency virus 1. Description: Antiviral activity against HIV1 harboring reverse transcriptase V106A/F227 mutant infected in human MT4 cells assessed as protection against virus-induced cytopathic effect incubated for 5 days by MTT assay. Format: functional, organism-based. The settings on record: Human immunodeficiency virus 1, MT4, 120 h. In outline:
(§2)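 MT-4 cells (exponentially growing, resuspended at 6 × 10⁵ cells/mL) exposed to serial five-fold compound dilutions, then infected with mutant HIV-1 stock at 100–300 CCID₅₀; mock-infected wells run in parallel for cytotoxicity. Viability read by MTT at 540 and 690 nm on day 5. Median OD of three wells used; EC₅₀ is the concentration giving 50% protection from viral cytopathicity.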

In experiment [7] the test system is Human immunodeficiency virus 1. Description: Antiviral activity against HIV1 L1001 infected in human MT4 cells assessed as protection against virus-induced cytopathic effect incubated for 5 days by MTT assay. It counts as functional, organism-based. The settings on record: Human immunodeficiency virus 1, L1001, MT4, 120 h. The procedure, abridged:
as §2

For experiment [8], the system named is Human immunodeficiency virus 1. The experiment is described as follows: Antiviral activity against HIV1 harboring reverse transcriptase Y188L mutant infected in human MT4 cells assessed as protection against virus-induced cytopathic effect incubated for 5 days by MTT assay. The settings on record: Human immunodeficiency virus 1, MT4, 120 h. Format: functional, organism-based. The procedure, abridged:
as §2

Experiment [9] has as its system Human immunodeficiency virus 1. Description: Antiviral activity against HIV1 harboring reverse transcriptase K103N mutant infected in human MT4 cells assessed as protection against virus-induced cytopathic effect incubated for 5 days by MTT assay. The settings on record: Human immunodeficiency virus 1, MT4, 120 h. It counts as functional, organism-based. The procedure, abridged: as §2

The test system of experiment [10] is Human immunodeficiency virus 1. The experiment is described as follows: Antiviral activity against HIV1 harboring reverse transcriptase E138K mutant infected in human MT4 cells assessed as protection against virus-induced cytopathic effect incubated for 5 days by MTT assay. Format: functional, organism-based. The settings on record: Human immunodeficiency virus 1, MT4, 120 h.

In experiment [11] the test system is Human immunodeficiency virus 1. Description: Antiviral activity against HIV1 harboring reverse transcriptase Y181C mutant infected in human MT4 cells assessed as protection against virus-induced cytopathic effect incubated for 5 days by MTT assay. It counts as functional, organism-based. The settings on record: Human immunodeficiency virus 1, MT4, 120 h. In outline: as §2

Experiment [12] concerns the target Human immunodeficiency virus type 1 reverse transcriptase (Human immunodeficiency virus 1) (UniProt Q72547). The experiment is described as follows: Inhibition of wild type HIV1 Reverse transcriptase RNase H expressed in Escherichia coli at 50 uM using 5'-UUUUUUUUUAGGAUACAUAUGGUUAAAGU-3' oligonucleotide as substrate and DNA21P as primer in presence of [gamma32P]-ATP by PAGE analysis relative to control.

Experiment [13] has the same target. Description: Inhibition of wild type HIV1 Reverse transcriptase RNase H expressed in Escherichia coli at 100 uM using 5'-UUUUUUUUUAGGAUACAUAUGGUUAAAGU-3' oligonucleotide as substrate and DNA21P as primer in presence of [gamma32P]-ATP by PAGE analysis relative to control.

For `Cc1c(O)c([N+](=O)[O-])cc2cc(C(=O)Nc3ccc(O)c(C(=O)O)c3)c(=O)oc12`, the results for the EC50 in experiment [1], in experiment [2] and in [4] were 121 µM, 113 µM and 121 µM, respectively. Besides, in experiment [3], the CC50 was over 312 µM. Also, the IC50 in experiment [5] is 9.9 µM.

In the case of `O=C(O)c1cc(NC(=O)c2cc3cc([N+](=O)[O-])c(O)c(O)c3oc2=O)ccc1O`, the EC50 in [1] worked out at 101 µM; in experiment [2], 107 µM; in experiment [4], 116 µM. The CC50 in experiment [3] was over 310 µM. In experiment [5], the concentration for half-maximal inhibition (IC50) turned out to be 20.8 µM.

`O=C(c1cc2cc([N+](=O)[O-])c(O)c(O)c2oc1=O)N1CCCN(S(=O)(=O)c2ccc3ccncc3c2)CC1`: the EC50 was 82.7 µM in experiment [1], 123 µM in [2] and over 231 µM in experiment [4]. Further, the CC50 in [3] was over 231 µM. Moreover, the concentration for half-maximal inhibition (IC50) in [5] worked out at 68.5 µM.

In the case of `CCC1CCN(C2CCN(C(=O)c3cc4cc([N+](=O)[O-])c(O)c(O)c4oc3=O)CC2)CC1`, the EC50 in experiment [1] was 208 µM; in experiment [2], 213 µM; in experiment [4], over 280 µM. Also, the CC50 in experiment [3] was over 280 µM. Also, the IC50 in experiment [5] was over 250 µM.

`CCCN(C(=O)c1cc2cc([N+](=O)[O-])c(O)c(O)c2oc1=O)[C@@H]1CCc2nc(N)sc2C1`: the EC50 in experiment [1] was found to be 28.5 µM; in [2] it was 19.6 µM; in experiment [4], 144 µM. For the same molecule, the CC50 in experiment [3] was over 271 µM. Moreover, the IC50 in experiment [5] stood at 45.1 µM.

For `Cc1ccnc2c1NC(=O)c1cccnc1N2C1CC1` [NEVIRAPINE], the EC50 in experiment [1] is 1.9 µM; in [2], over 15 µM; in experiment [6] it was over 5.78 µM; in [7] it was 0.7 µM; in experiment [8], over 2.97 µM; in [9], 2.85 µM. The CC50 in experiment [3] was over 15 µM.

`COC(=O)c1cc(NC(=O)c2cc3cc([N+](=O)[O-])c(O)c(O)c3oc2=O)ccc1O`: the EC50 in [1] is 3.94 µM; in experiment [6] it was 101 µM; in [4] it was 169 µM; in experiment [7] it was 16.5 µM; in experiment [10], 22.5 µM; in experiment [11], 22.4 µM. Also, the values for the EC50 in experiment [8] and in [9] were 44.3 µM and 5.62 µM, respectively. In addition, the CC50 in experiment [3] is over 300 µM. Moreover, the IC50 in [5] stood at 12.3 µM.

On to `O=C(Nc1ccc(F)cc1)c1cc2cc([N+](=O)[O-])c(O)c(O)c2oc1=O`, for which the EC50 in experiment [1] and in experiment [4] was over 200 µM throughout. Besides, the results for the inhibition in experiment [12] and in experiment [13] were under 10% and 72.5%, respectively. Also, the CC50 in experiment [3] came out at 200 µM. The IC50 in experiment [5] was over 50 µM.
